Measured values from publication PMC10447992 (Heliyon, 2023).

How the values were obtained:
[1] = MTT cytotoxicity assay, WISH cell line; format: cell-based; details: human, WISH cells (human amnion)
Outline: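 WISH cells (ATCC via VACSERA) grown in RPMI-1640 with 10% fetal bovine serum at 37 °C, 5% CO2. Seeded at 1.0 × 10^4 cells/well for 48 h, then treated 24 h with a range of concentrations. MTT (5 mg/mL stock) added for 4 h, formazan dissolved in DMSO, A570 read. Viability given as % of untreated cells. IC50 in μg/mL is the concentration giving 50% inhibition versus untreated cells. Doxorubicin reference.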

[2] = Antioxidant activity screening by ABTS method; details: ABTS radical scavenging, 6 min incubation, absorbance at 734 nm
Outline: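 ABTS radical made from 7 mM ABTS plus 140 mM […], left in the dark at room temperature for 16 h, then diluted 1:44 (v/v) in water. Equal volumes of radical solution and sample mixed in microplate and held 6 min at room temperature. Absorbance read at 734 nm against 100% methanol. Percent inhibition calculated by formula; L-ascorbic acid as reference.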

Compound | IC50 at 24 h [1] | ABTS Inhibition % [2]
COc1cccc2c1C(=O)c1c(O)c3c(c(O)c1C2=O)C[C@@](O)(C(=O)CO)C[C@@H]3O[C@H]1C[C@H](N)[C@H](O)[C@H](C)O1 [DOX, doxorubicin] | 3.18 ± 0.2 µM | 
O=C1O[C@H]([C@@H](O)CO)C(O)=C1O [L-Ascorbic acid] |  | 88.8%
